≈ marks a conversion by molar mass, not a printed value.
Tests used:
Staphylococcus aureus = experiment: In Vitro minimal inhibitory concentration against Staphylococcus aureus (FDA 209P); assay type: functional
In short: (§1)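 Serial broth dilution in heart infusion broth. Inoculum was a 10^-4 dilution of an overnight culture. Seeded antibiotic-containing tubes were incubated 37 °C for 20 h. […] Values are the average of triplicate determinations.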

Pseudomonas aeruginosa = experiment: In Vitro minimal inhibitory concentration against Pseudomonas aeruginosa (1101-75); assay type: functional; in short: as §1
Klebsiella pneumoniae = experiment: In Vitro minimal inhibitory concentration against Klebsiella pneumoniae (NCTC 418); assay type: functional; in short: as §1
Escherichia coli = experiment: In Vitro minimal inhibitory concentration against Escherichia coli (ATCC 39188); assay type: functional; in short: as §1
Salmonella typhi = experiment: In Vitro minimal inhibitory concentration against Salmonella typhi (O-901); assay type: functional, Salmonella enterica subsp. enterica serovar Typhi; conditions: Salmonella enterica
In short: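 Serial broth dilution MIC. Inoculum: overnight culture diluted 10^-4 in heart infusion broth. Seeded antibiotic-containing broth tubes incubated 20 h at 37 °C. MIC is the lowest concentration preventing visible growth. Concentrations tested up to 128 μg/mL. Values are the average of triplicate determinations.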

Structure (SMILES)	MIC (Staphylococcus aureus) [µg/mL]	MIC (Pseudomonas aeruginosa) [µg/mL]	MIC (Klebsiella pneumoniae) [µg/mL]	MIC (Escherichia coli) [µg/mL]	MIC (Salmonella typhi) [µg/mL]
CS(=O)(=O)OC1=C(C(=O)O)N2C(=O)[C@@H](NC(=O)Cc3ccccc3)[C@H]2CN1 (racemic)	0.07 (≈ 0.177 µM)	4.38 (≈ 11.1 µM)	0.68 (≈ 1.72 µM)	0.95 (≈ 2.4 µM)	1.2 (≈ 3.03 µM)
CC1(C)S[C@@H]2[C@H](NC(=O)Cc3ccccc3)C(=O)N2[C@H]1C(=O)O [PENICILLIN G]	0.4 (≈ 1.2 µM)	> 128	> 128	2.3 (≈ 6.88 µM)	> 128
O=C(Cc1ccccc1)N[C@@H]1C(=O)N2C(C(=O)O)=C(OS(=O)(=O)C(F)(F)F)NC[C@H]12 (racemic)	0.01 (≈ 0.0223 µM)	1.15 (≈ 2.56 µM)	0.24 (≈ 0.534 µM)	0.09 (≈ 0.2 µM)	0.68 (≈ 1.51 µM)
O=C(Cc1ccccc1)N[C@@H]1C(=O)N2C(C(=O)OCc3ccccc3)=C(OS(=O)(=O)C(F)(F)F)NC[C@H]12 (racemic)	> 128	> 128	> 128	> 128	> 128
O=C(Cc1ccccc1)N[C@@H]1C(=O)N2C(C(=O)O)=C(O)NC[C@H]12 (racemic)	29.5 (≈ 93 µM)	> 128	> 128	94.7 (≈ 298 µM)	> 128
CO/N=C(\C(=O)N[C@@H]1C(=O)N2C(C(=O)O)=C(COC(C)=O)CS[C@H]12)c1csc(N)n1 [CEFOTAXIME]	0.08 (≈ 0.176 µM)	62.4 (≈ 137 µM)	10.2 (≈ 22.5 µM)	0.25 (≈ 0.549 µM)	20.3 (≈ 44.6 µM)
CS(=O)(=O)OC1=C(C(=O)OCc2ccccc2)N2C(=O)[C@@H](NC(=O)Cc3ccccc3)[C@H]2CN1 (racemic)	> 128	> 128	> 128	> 128	> 128
CS(=O)(=O)C1=C(O)NC[C@@H]2[C@H](NC(=O)Cc3ccccc3)C(=O)N12 (racemic)	> 128	> 128	> 128	> 128	> 128
CS(=O)(=O)C1(C(=O)O)C(=O)NC[C@@H]2[C@H](NC(=O)Cc3ccccc3)C(=O)N21 (stereo not given in full)	48.5 (≈ 123 µM)	120 (≈ 303 µM)	51 (≈ 129 µM)	97.2 (≈ 246 µM)	65.3 (≈ 165 µM)
CC1=C(C(=O)O)N2C(=O)[C@@H](NC(=O)Cc3ccccc3)[C@H]2SC1	0.64 (≈ 1.93 µM)	100 (≈ 301 µM)	2.98 (≈ 8.97 µM)	13.1 (≈ 39.5 µM)	24.5 (≈ 73.7 µM)

Reference: ChEMBL document CHEMBL1131185, “Syntheses of new isodethiaazacephems as potent antibacterial agents” (1998)
